Laboratory results from ChEMBL document CHEMBL1154137, “Monodictyochromes A and B, dimeric xanthone derivatives from the marine algicolous fungus Monodictys putredinis” (J Nat Prod, 2008).
Active and inactive are the calls of the source. The rule behind the calls is not given here.

Tests used:
[1] = Antioxidant activity assessed as AAPH radical scavenging activity; format: functional
Procedure, shortened: (§1)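 Oxygen radical absorbance capacity (ORAC) assay. AAPH generates peroxyl radicals, and trolox, the water-soluble vitamin E analogue, serves as reference. Compounds tested at 1 µM.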

[2] = Inhibition of CYP1A in beta-naphthoflavone-stimulated rat […] cells assessed as dealkylation of 3-cyano-7-ethoxycoumarin to 3-cyano-7-hydroxyciumarin; format: ADME, cell-based; conditions: for IC50: Rattus norvegicus; for Activity: rat
Procedure, shortened: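 Rat hepatoma H4IIE cells induced with β-naphthoflavone, then homogenised. CYP1A activity measured as dealkylation of 3-cyano-7-ethoxycoumarin to fluorescent 3-cyano-7-hydroxycoumarin, over a dose range. α-Naphthoflavone serves as positive control. IC50 is given as mean ± SD, n = 3.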

[3] = Cytotoxicity against mouse Hepa-1c1c7 cells by MTT assay; format: cell-based
Aromatase = target: T1, Aromatase (Homo sapiens, UniProt P11511); assay: Inhibition of human recombinant aromatase; conditions: for Activity: human
T1 sequence (P11511 whole entry): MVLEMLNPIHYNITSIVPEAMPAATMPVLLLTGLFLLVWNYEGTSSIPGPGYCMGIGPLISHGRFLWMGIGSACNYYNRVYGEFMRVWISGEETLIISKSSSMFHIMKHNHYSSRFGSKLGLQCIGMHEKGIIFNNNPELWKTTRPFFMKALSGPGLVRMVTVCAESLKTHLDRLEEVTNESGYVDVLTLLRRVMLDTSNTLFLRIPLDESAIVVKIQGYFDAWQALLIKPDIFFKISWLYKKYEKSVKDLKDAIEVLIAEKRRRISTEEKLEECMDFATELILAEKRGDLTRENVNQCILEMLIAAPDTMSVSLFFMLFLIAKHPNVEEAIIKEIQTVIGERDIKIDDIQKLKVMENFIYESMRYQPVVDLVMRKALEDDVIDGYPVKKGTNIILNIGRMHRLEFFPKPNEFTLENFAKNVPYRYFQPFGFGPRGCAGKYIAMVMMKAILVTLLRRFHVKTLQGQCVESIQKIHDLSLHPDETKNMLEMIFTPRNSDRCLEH
Procedure, shortened: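 Human recombinant CYP19 (aromatase) with O-benzylfluorescein benzyl ester (DBF) as substrate.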

[4] = Antioxidant activity assessed as superoxide anion radical scavenging activity up to 50 uM; format: functional
Procedure, shortened: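 Superoxide anion radicals generated by xanthine oxidase oxidising hypoxanthine to uric acid. Scavenging tested at concentrations up to 50 µM.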

[5] = Antioxidant activity assessed as AAPH radical scavenging activity at 1 uM; format: functional; procedure, shortened: as §1
Priestia megaterium = assay: Antibacterial activity against Bacillus megaterium at 1 mg/ml by agar diffusion assay; format: functional, organism-based
Procedure, shortened: (§2)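 Agar diffusion assay with test solution at 1 mg/mL. Organisms: bacteria Bacillus megaterium and Escherichia coli; fungi Microbotryum violaceum, Eurotium rubrum and Mycotypha microspora; green microalga Chlorella fusca.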

Escherichia coli = assay: Antibacterial activity against Escherichia coli at 1 mg/ml by agar diffusion assay; format: functional, organism-based; procedure, shortened: as §2
Microbotryum violaceum = assay: Antifungal activity against Microbotryum violaceum at 1 mg/ml by agar diffusion assay; format: functional, organism-based; procedure, shortened: as §2
Aspergillus ruber = assay: Antifungal activity against Eurotium rubrum at 1 mg/ml by agar diffusion assay; format: functional, organism-based; procedure, shortened: as §2
Mycotypha microspora = assay: Antifungal activity against Mycotypha microspora at 1 mg/ml by agar diffusion assay; format: functional, organism-based; procedure, shortened: as §2
[Chlorella] fusca = Antialgal activity against Chlorella fusca at 1 mg/ml by agar diffusion assay; format: functional, organism-based; conditions: Scenedesmus fuscus; procedure, shortened: as §2
[6] = target: Prostaglandin G/H synthase 1 (Homo sapiens) (UniProt P23219); assay: Inhibition of COX1 at 100 uM
Prostaglandin G/H synthase 1 (Homo sapiens), sequence (P23219 whole entry): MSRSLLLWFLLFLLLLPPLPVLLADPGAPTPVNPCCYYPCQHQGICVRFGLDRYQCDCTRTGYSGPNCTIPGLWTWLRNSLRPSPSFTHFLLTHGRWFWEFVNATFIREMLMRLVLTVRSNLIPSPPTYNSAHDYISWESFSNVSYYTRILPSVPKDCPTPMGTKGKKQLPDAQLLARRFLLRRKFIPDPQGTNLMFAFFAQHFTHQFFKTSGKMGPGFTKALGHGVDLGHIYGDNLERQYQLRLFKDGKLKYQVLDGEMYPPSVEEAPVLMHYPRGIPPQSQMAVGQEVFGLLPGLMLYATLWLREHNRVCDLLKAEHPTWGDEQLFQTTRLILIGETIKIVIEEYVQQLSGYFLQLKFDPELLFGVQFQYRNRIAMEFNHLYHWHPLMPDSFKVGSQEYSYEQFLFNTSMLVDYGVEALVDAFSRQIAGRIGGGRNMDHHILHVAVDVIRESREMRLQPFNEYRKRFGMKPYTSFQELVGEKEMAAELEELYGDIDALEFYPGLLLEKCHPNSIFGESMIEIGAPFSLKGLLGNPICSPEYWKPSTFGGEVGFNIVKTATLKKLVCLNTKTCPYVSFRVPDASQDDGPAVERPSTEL
Procedure, shortened: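 COX-1 enzymatic activity used as a marker of tumour promotion. Compounds tested at 100 µM.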

[7] = test system: Radical scavenging activity; assay: Antioxidant activity assessed as DPPH radical scavenging activity up to 250 uM; format: functional
[8] = target: T2, Quinone oxidoreductase (Mus musculus) (UniProt P47199); assay: Ratio of compound to sulforaphane level required to double NADPH-quinone reductase activity in mouse Hepa-1c1c7 cells; format: cell-based
T2 sequence (whole entry): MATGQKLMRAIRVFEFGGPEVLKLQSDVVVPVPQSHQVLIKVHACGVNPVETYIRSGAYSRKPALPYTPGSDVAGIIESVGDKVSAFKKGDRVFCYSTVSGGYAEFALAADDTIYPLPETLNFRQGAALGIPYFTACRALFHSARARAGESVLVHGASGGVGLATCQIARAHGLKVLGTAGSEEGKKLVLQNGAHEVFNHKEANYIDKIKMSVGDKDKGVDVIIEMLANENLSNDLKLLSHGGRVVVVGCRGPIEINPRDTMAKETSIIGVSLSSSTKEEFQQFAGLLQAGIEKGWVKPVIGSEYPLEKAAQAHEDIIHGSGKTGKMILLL

| SMILES | Activity [1] | IC50 [2] | Activity [2] | IC50 [3] | IC50 (Aromatase) | Activity (Aromatase) | Activity [4] | Activity [5] | Activity (Priestia megaterium) | Activity (Escherichia coli) | Activity (Microbotryum violaceum) | Activity (Aspergillus ruber) | Activity (Mycotypha microspora) | Activity ([Chlorella] fusca) | inhibition [6] | Activity [7] | Ratio [8] |
| --- | --- | --- | --- | --- | --- | --- | --- | --- | --- | --- | --- | --- | --- | --- | --- | --- | --- |
| Cc1c(C)c2c(c(C)c1O)CCC(C)(C(=O)O)O2 (stereo not drawn) | Active |  |  |  |  |  |  |  |  |  |  |  |  |  |  |  |  |
| Cc1cc(O)c2c(c1-c1ccc3c(c1O)C(=O)C[C@](C)([C@@H]1OC(=O)C[C@@H]1C)O3)O[C@](C)([C@@H]1OC(=O)C[C@H]1O)CC2=O [MONODICTYOCHROMONE A] |  | 5.3 µM | Dose-dependent effect | > 50 µM | 24.4 µM | Dose-dependent effect | inactive | Active | inactive | inactive | inactive | inactive | inactive | inactive | < 50% | inactive | 100 |
| Cc1cc2c(c(O)c1-c1ccc3c(c1O)C(=O)C[C@](C)([C@@H]1OC(=O)C[C@@H]1C)O3)C(=O)C[C@@](C)([C@@H]1OC(=O)C[C@H]1O)O2 [MONODICTYOCHROMONE B] |  | 7.5 µM | Dose-dependent effect | > 50 µM | 16.5 µM | Dose-dependent effect | inactive | Active | inactive | inactive | inactive | inactive | inactive | inactive | < 50% | inactive | 100 |
